Experimental data gathered from unrelated publications.
Each line is one published result; the experiments were not run side by side.
Organism: Klebsiella pneumoniae
Read-out: microbial growth

`CC1(C)S[C@@H]2[C@H](NC(=O)[C@H](N)c3ccccc3)C(=O)N2[C@H]1C(=O)O` has an MIC of 172 µM (broth dilution; ATCC43816).
`CN(C)[C@@H]1C(O)=C(C(N)=O)C(=O)[C@@]2(O)C(O)=C3C(=O)c4c(O)cccc4[C@@](C)(O)[C@H]3C[C@@H]12` gave an MIC of 2 µg/mL (broth dilution; ATCC43816).
With `CCCCCCC#Cc1cncc(-c2nnc(SCc3cc([N+](=O)[O-])cc([N+](=O)[O-])c3)n2C2CCNCC2)c1` the MIC was over 64 µg/mL (broth dilution; DSM30104).
`C[C@H]1[C@H](NC(=O)/C(=N\OC(C)(C)C(=O)O)c2csc(N)n2)C(=O)N1S(=O)(=O)O` gave an MIC of 0.0625 µg/mL (broth dilution; ATCC13883).
`CC[C@H]1OC(=O)[C@H](C)[C@@H](O[C@H]2C[C@@](C)(OC)[C@@H](O)[C@H](C)O2)[C@H](C)[C@@H](O[C@@H]2O[C@H](C)C[C@H](N(C)C)[C@H]2O)[C@](C)(O)C[C@@H](C)C(=O)[C@H](C)[C@@H](O)[C@]1(C)O` has an MIC of 32 µg/mL (broth dilution; ATCC43816).
`CCCCCCC#Cc1cncc(-c2nnc(SCc3ccc([N+](=O)[O-])cc3)n2CCCN)c1` has an MIC of over 64 µg/mL (broth dilution; DSM30104).
`C[C@@H](O)[C@H]1C(=O)N2C(C(=O)O)=C(S[C@@H]3CN[C@H](C(=O)N(C)C)C3)[C@H](C)[C@H]12` gave an MIC of 2 µg/mL (broth dilution; ATCC700603).
With `CC1(C)S[C@@H]2[C@H](NC(=O)[C@H](N)c3ccc(O)cc3)C(=O)N2[C@H]1C(=O)O` the MIC was over 64 µg/mL (broth dilution; ATCC13883).
With `O=C(N[C@H](CO)[C@H](O)c1ccc([N+](=O)[O-])cc1)C(Cl)Cl` the MIC was 4 µg/mL (broth dilution; ATCC43816).
The MIC of `O=C(O)c1cn(C2CC2)c2cc(N3CCNCC3)c(F)cc2c1=O` is reported as 0.1 µM (broth dilution; ATCC27736; 16 h).
The MIC of `Cc1cc(NS(=O)(=O)c2ccc(N)cc2)no1` is reported as 64 µg/mL (broth dilution; ATCC43816).
`CC1(C)S[C@@H]2[C@H](NC(=O)[C@H](N)c3ccccc3)C(=O)N2[C@H]1C(=O)O` has an MIC of 8 µg/mL (broth dilution; ATCC700603).
`CNC(C)C1CCC(N)C(OC2C(N)CC(N)C(OC3OCC(C)(O)C(NC)C3O)C2O)O1` (stereo not drawn) has an MIC of 2 µg/mL (broth dilution; ATCC13883).
For `O=C(O)c1cn(C2CC2)c2cc(N3CCNCC3)c(F)cc2c1=O`, the MIC was over 512 µg/mL (broth dilution; ATCC700603).
For `CO[C@@]1(NC(=O)Cc2cccs2)C(=O)N2C(C(=O)O)=C(COC(N)=O)CS[C@@H]21`, the MIC was 1 µg/mL (broth dilution; ATCC43816).
`CN(C)[C@@H]1C(O)=C(C(N)=O)C(=O)[C@@]2(O)C(O)=C3C(=O)c4c(O)cccc4[C@@](C)(O)[C@H]3C[C@@H]12` has an MIC of 1 µg/mL (broth dilution; ATCC13883).
For `N[C@@H](Cc1c[nH]c2ccc(Cl)cc12)C(=O)O`, the MIC was over 200 µM (MGH78578; 18 h).
With `C[C@@H](O)[C@H]1C(=O)N2C(C(=O)O)=C(SCCN=CN)C[C@H]12` the MIC was 4 µg/mL (broth dilution; ATCC13883).
With `CCCCCCC#Cc1cncc(-c2nnc(SCc3cc(C(F)(F)F)cc(C(F)(F)F)c3)n2CCCN)c1` the MIC was 32 to 64 µg/mL (broth dilution; DSM30104).
`CN(C)c1ccc(O)c2c1C[C@H]1C[C@H]3[C@H](N(C)C)C(O)=C(C(N)=O)C(=O)[C@@]3(O)C(O)=C1C2=O` gave an MIC of 1 µg/mL (broth dilution; ATCC43816).
`CCCCCCCCCCCC[N+](C)(C)Cc1ccccc1` gave an MIC of 8 µM (ATCC4352).
